Test results taken from ChEMBL document CHEMBL3352424, “Synthesis, biological evaluation and 3D-QSAR study of hydrazide, semicarbazide and thiosemicarbazide derivatives of 4-(adamantan-1-yl)quinoline as anti-tuberculosis agents” (Eur J Med Chem, 2014).
In brackets after ≈: the same amount, converted by molar mass.

What was measured:
[1] = system: L929; experiment: Cytotoxicity against mouse L929 cells assessed as reduction in cell viability up to 200 ug/ml after 5 days by MTT assay; type: cell-based; details: l929, 120 h
In short: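 MTT viability assay in mouse fibroblasts, run on compounds active against TB, with 200 µg/mL as the highest test concentration.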

[2] = system: Mycobacterium tuberculosis; experiment: Antitubercular activity against Mycobacterium tuberculosis H37Rv strain; type: functional
[3] = system: Mycobacterium tuberculosis; experiment: Antitubercular activity against Mycobacterium tuberculosis H37Rv strain at 6.25 ug/ml by microplate alamar blue assay; type: functional
[4] = system: Mycobacterium tuberculosis; experiment: Antitubercular activity against Mycobacterium tuberculosis H37Rv strain by BACTEC 460 radiometric assay; type: functional, organism-based
[5] = system: Mycobacterium tuberculosis; experiment: Antitubercular activity against Mycobacterium tuberculosis H37Rv strain at 1.56 ug/ml by microplate alamar blue assay; type: functional

`NNC(=O)c1cc(C23CC4CC(CC(C4)C2)C3)c2ccccc2n1` was tested, and the Activity [1] was “Non-toxic” and the MIC99 [2] was 3.12 µg/mL (≈ 9.72 µM).

In the case of `CC(=O)NNC(=O)c1cc(C23CC4CC(CC(C4)C2)C3)c2ccccc2n1`, the Activity [1] is reported as “Non-toxic”, the inhibition at 6.25 µg/mL [3] is reported as 5% and the IC50 [4] is reported as 324 µM. It also gave an MIC90 [4] of 6.25 µg/mL (≈ 17.2 µM).

With `CCCCCCCCCCC(=O)NNC(=O)c1cc(C23CC4CC(CC(C4)C2)C3)c2ccccc2n1` the Activity [1] was “Non-toxic”, the inhibition at 6.25 µg/mL [3] was 32% and the IC50 [4] was 26.9 µM. The MIC90 [4] was 6.25 µg/mL (≈ 12.8 µM).

`O=C(NNC(=O)c1ccco1)c1cc(C23CC4CC(CC(C4)C2)C3)c2ccccc2n1` was tested, and the Activity [1] was “Non-toxic”, the inhibition at 6.25 µg/mL [3] was 0% and the MIC90 [4] was 6.25 µg/mL (≈ 15 µM).

`O=C(NNC(=O)c1c(F)c(F)c(F)c(F)c1F)c1cc(C23CC4CC(CC(C4)C2)C3)c2ccccc2n1` was tested, and the Activity [1] was “Non-toxic”, the inhibition at 6.25 µg/mL [3] was 88% and the IC50 [4] was 1.66 µM. For the same compound, the MIC90 [4] was 6.25 µg/mL (≈ 12.1 µM).

In the case of `O=C(NNC(=O)c1cccs1)c1cc(C23CC4CC(CC(C4)C2)C3)c2ccccc2n1`, the Activity [1] is reported as “Non-toxic”, the inhibition at 6.25 µg/mL [3] is reported as 9% and the IC50 [4] is reported as 148 µM. For the same compound, the MIC90 [4] was 6.25 µg/mL (≈ 14.5 µM).

`O=C(NNC(=O)N1CCOCC1)c1cc(C23CC4CC(CC(C4)C2)C3)c2ccccc2n1` was tested, and the Activity [1] was “Non-toxic”, the inhibition at 6.25 µg/mL [3] was 3% and the IC50 [4] was 468 µM. For the same compound, the MIC90 [4] was 6.25 µg/mL (≈ 14.4 µM).

For `O=C(NNC(=O)c1cc(C23CC4CC(CC(C4)C2)C3)c2ccccc2n1)c1ccccc1`, the Activity [1] was “Non-toxic”, the inhibition at 6.25 µg/mL [3] was 12% and the IC50 [4] was 107 µM. The MIC90 [4] was 6.25 µg/mL (≈ 14.7 µM).

For `O=C(NNC(=O)c1cc(C23CC4CC(CC(C4)C2)C3)c2ccccc2n1)c1cccc(C(F)(F)F)c1`, the Activity [1] was “Non-toxic”, the inhibition at 6.25 µg/mL [3] was 69% and the IC50 [4] was 5.75 µM. For the same compound, the MIC90 [4] was 6.25 µg/mL (≈ 12.7 µM).

In the case of `O=C(NNC(=O)c1cc(C23CC4CC(CC(C4)C2)C3)c2ccccc2n1)c1ccncc1`, the Activity [1] is reported as “Non-toxic”, the inhibition at 6.25 µg/mL [3] is reported as 56% and the IC50 [4] is reported as 11.5 µM. For the same compound, the MIC90 [4] was 6.25 µg/mL (≈ 14.7 µM).

With `O=C(NNC(=O)c1cccc2ccccc12)c1cc(C23CC4CC(CC(C4)C2)C3)c2ccccc2n1` the Activity [1] was “Non-toxic”, the inhibition at 6.25 µg/mL [3] was 88% and the IC50 [4] was 4.47 µM. It also gave an MIC90 [4] of 6.25 µg/mL (≈ 13.1 µM).

For `O=C(NNC(=O)c1cc(C23CC4CC(CC(C4)C2)C3)c2ccccc2n1)c1cccnc1`, the Activity [1] was “Non-toxic”, the inhibition at 6.25 µg/mL [3] was 74% and the IC50 [4] was 5.13 µM. The MIC90 [4] was 6.25 µg/mL (≈ 14.7 µM).

With `O=C(NNC(=O)C12CC3CC(CC(C3)C1)C2)c1cc(C23CC4CC(CC(C4)C2)C3)c2ccccc2n1` the Activity [1] was “Non-toxic”, the inhibition at 6.25 µg/mL [3] was 87% and the IC50 [4] was 1.95 µM. The MIC90 [4] was 6.25 µg/mL (≈ 12.9 µM).

With `O=C(NNC(=O)c1cc(C23CC4CC(CC(C4)C2)C3)c2ccccc2n1)c1ccc2ccccc2c1` the Activity [1] was “Non-toxic”, the inhibition at 6.25 µg/mL [3] was 90% and the IC50 [4] was 4.68 µM. It also gave an MIC90 [4] of 6.25 µg/mL (≈ 13.1 µM).

`O=C(NNC(=O)c1cc(C23CC4CC(CC(C4)C2)C3)c2ccccc2n1)Nc1ccc(OC(F)(F)F)cc1` was tested, and the Activity [1] was “Non-toxic”, the inhibition at 6.25 µg/mL [3] was 99% and the IC50 [4] was 0.427 µM. For the same compound, the MIC90 [4] was 3.12 µg/mL (≈ 5.96 µM) and the inhibition at 1.56 µg/mL [5] was 50%.

With `C=CCCCCCCCCC(=O)NNC(=O)c1cc(C23CC4CC(CC(C4)C2)C3)c2ccccc2n1` the Activity [1] was “Non-toxic”, the inhibition at 6.25 µg/mL [3] was 50% and the IC50 [4] was 12.9 µM. The MIC90 [4] was 6.25 µg/mL (≈ 12.8 µM).
